This note sets out measurements from ChEMBL document CHEMBL4033652, “Design, synthesis, and pharmacological evaluation of 4-azolyl-benzamide derivatives as novel GPR52 agonists” (Bioorg Med Chem, 2017).

SMILES strings stand for the structures.

Data set [1] addresses T1, G-protein coupled receptor 52 (Homo sapiens, UniProt Q9Y2T5). Nature of the data set: Agonist activity at human GPR52 expressed in CHO cells assessed as increase in cAMP level after 30 mins by AlphaScreen assay. The data set is classed as functional, cell-based. The essentials:
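CHO cells stably expressing human GPR52 (10,000/well) exposed to compound at various concentrations, 30 min, 37°C, in HBSS with 5 mM HEPES pH 7.6, 0.5% BSA, 100 µM IBMX and 100 µM Ro20-1724. AlphaScreen acceptor/donor beads added overnight at room temperature. Response expressed relative to a reference benzofuran agonist (100%). EC50 from mean curves, n = 2–4, 95% CI.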
In general terms: Cyclic AMP is a second messenger, typically raised through Gs and lowered through Gi signalling.

For data set [2], the target named is T1, G-protein coupled receptor 52. Nature of the data set: Agonist activity at human GPR52 expressed in CHO cells assessed as increase in cAMP level after 30 mins by AlphaScreen assay relative to (N-(2-hydroxyethyl)-3-(2-(3-(trifluoromethyl)benzyl)-1-benzofuran-4-yl)benzamide). The data set is classed as functional, cell-based. The method, boiled down: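 CHO cells stably expressing human GPR52, 10,000 cells per well, exposed to compound 30 min at 37°C in HBSS with 5 mM HEPES pH 7.6, 0.5% BSA, 100 µM IBMX and 100 µM Ro20-1724. cAMP measured by AlphaScreen with acceptor and biotinylated donor beads after overnight room-temperature incubation. Emax set relative to the reference benzofuran benzamide (100%). EC50 taken from mean curves, n = 2–4, with 95% CI.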

Data set [3] can be described thus: Total clearance in Sprague-Dawley rat at 0.1 mg/kg, iv or 1 mg/kg, po administered as cassette dose by LC/MS/MS analysis. Format: ADME, organism-based. To be noted: in vivo. The essentials:
(§1)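 Cassette dosing in non-fasted male SD rats (n = 3): i.v. 0.1 mg/kg or p.o. 1 mg/kg. Plasma prepared from blood, deproteinized, centrifuged, supernatant measured by LC/MS/MS. AUC taken over 0–8 h.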

Data set [4] in a line: Oral bioavailability in Sprague-Dawley rat at 1 mg/kg administered as cassette dose by LC-MS/MS analysis. The data set is classed as ADME, organism-based. The conditions noted are these: in vivo. The method, boiled down: as §1
Data set [5] is described as follows: AUC (0 to 8 hrs) in Sprague-Dawley rat at 1 mg/kg, po administered as cassette dose by LC-MS/MS analysis. More on the design: time < 8 hr, dose 1 mg/kg, route oral. To be noted: in vivo. Format: ADME, organism-based. The method, boiled down:
as §1

T1 sequence (Q9Y2T5 whole entry): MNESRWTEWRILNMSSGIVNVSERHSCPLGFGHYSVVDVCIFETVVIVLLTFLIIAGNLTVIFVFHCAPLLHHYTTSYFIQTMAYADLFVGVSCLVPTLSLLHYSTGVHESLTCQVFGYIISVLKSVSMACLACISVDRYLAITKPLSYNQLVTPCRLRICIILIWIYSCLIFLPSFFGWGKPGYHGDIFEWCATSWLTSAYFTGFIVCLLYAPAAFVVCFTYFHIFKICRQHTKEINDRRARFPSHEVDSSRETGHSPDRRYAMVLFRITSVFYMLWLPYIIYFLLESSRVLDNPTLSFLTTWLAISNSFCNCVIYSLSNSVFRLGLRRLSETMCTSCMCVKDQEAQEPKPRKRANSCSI

What is called EC50 is the concentration needed to bring the measured effect to its halfway point. What is called Emax is the greatest response seen or fitted, relative to the assay's reference. Consider `Cc1cc(-c2sc(Cc3cccc(Cl)c3)nc2C)ccc1C(N)=O`, for which the EC50 in data set [1] was found to be 0.13 µM. Besides, in data set [2], the Emax was determined as 75%.
The term bioavailability denotes dose-corrected exposure relative to a reference, in per cent. A word on the AUC(0-t): it is the area under the concentration-time curve up to a stated or last time point. Read a low AUC(0-t) as less exposure. In the case of `Cc1cc(-c2cc(Cc3cc(F)cc(C(F)(F)F)c3)nn2C)ccc1C(N)=O`, the clearance in data set [3] was 1.97 L/h/kg. For the same compound, in data set [1], the EC50 was 0.023 µM. The bioavailability in data set [4] is 30.5%. In data set [5], this compound returned an AUC(0-t) at 8 h of 0.155 µg·h/mL. Moreover, in data set [2], the Emax was 123%.
`Cc1cc(-c2sc(Cc3cc(F)cc(Cl)c3)nc2C)ccc1C(N)=O`: the EC50 in data set [1] is 0.025 µM. In data set [2], the Emax is 88%.
The matching figures for `COc1cc(-c2sc(Cc3cccc(C(F)(F)F)c3)nc2C)ccc1C(N)=O`: 0.17 µM and 88%.
For the compound `Cc1nc(Cc2cccc(C(F)(F)F)c2)sc1-c1ccc(C(N)=O)c(C(C)C)c1`, the EC50 in data set [1] was found to be 0.37 µM. In addition, the Emax in data set [2] was 63%.
Consider `Cc1nc(Cc2cccc(C(F)(F)F)c2)sc1-c1ccc(C(N)=O)cc1`, for which the half-maximal effective concentration (EC50) in data set [1] amounted to 0.22 µM. For the same compound, the Emax in data set [2] was determined as 93%.
Consider `Cc1nc(Cc2cccc(C(F)(F)F)c2)sc1-c1ccc(C(N)=O)c(C(F)(F)F)c1`, for which, in data set [1], the EC50 came to 0.11 µM. Also, in data set [2], the Emax was 92%.
Taken in the same sequence, the figures for `Cc1cc(-c2sc(Cc3ccccc3Cl)nc2C)ccc1C(N)=O` were 3.9 µM and 51%.
The matching figures for `Cc1nc(Cc2cccc(C(F)(F)F)c2)sc1-c1ccc(C(N)=O)c(F)c1`: 0.38 µM and 84%.
The matching figures for `CCc1cc(-c2sc(Cc3cccc(C(F)(F)F)c3)nc2C)ccc1C(N)=O`: 0.083 µM and 84%.
